As a reminder, the IC50 is the point on the concentration scale where inhibition reaches its midpoint. The term solubility denotes how much of the substance goes into solution per volume. A higher solubility goes with a readily soluble substance. For orientation: half-life means the time in which the quantity being followed falls by half. A high value points to slow loss.

Here are results for one molecule from ChEMBL document CHEMBL4396973, “Design and development of a series of borocycles as selective, covalent kallikrein 5 inhibitors” (Bioorg Med Chem Lett, 2019).

In one data set the target is Prothrombin (Homo sapiens, UniProt P00734). Description: Inhibition of human recombinant C-terminal 10-His-tagged thrombin (M1 to E622 residues) expressed in mouse NS0 cells using BOC-VPR-AMC as substrate incubated for 40 mins by FLINT assay.
Data set [1] can be described thus: Genotoxicity in Salmonella typhimurium TA1537 in presence of rat S9 fraction by mini-Ames test. Format: toxicity, subcellular. The note with it: salmonella enterica subsp. enterica serovar typhimurium. In general terms: In the Ames test, an excess of revertant colonies over the control signals mutagenicity.
The target of data set [2] is T1, Kallikrein-5 (Homo sapiens, UniProt Q9Y337).
T1 sequence (Q9Y337 whole entry): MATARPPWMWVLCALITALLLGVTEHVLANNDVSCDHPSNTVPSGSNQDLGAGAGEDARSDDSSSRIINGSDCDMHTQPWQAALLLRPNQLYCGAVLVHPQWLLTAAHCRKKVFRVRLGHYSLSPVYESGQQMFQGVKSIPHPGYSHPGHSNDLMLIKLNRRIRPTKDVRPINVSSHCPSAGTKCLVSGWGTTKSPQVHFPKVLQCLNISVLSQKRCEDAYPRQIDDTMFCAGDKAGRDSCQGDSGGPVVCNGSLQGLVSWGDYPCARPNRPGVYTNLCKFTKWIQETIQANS
Description: Inhibition of human recombinant 6His-Q-FLAG-tagged KLK5 expressed in baculovirus infected Sf9 insect cells using (Tos-Gly-Pro-Arg)2[R110].2TFA as substrate measured at 30 secs interval for 5 mins using 1 x 10'10M enzyme by FLINT assay.

Data set [3] in a line: Genotoxicity in Salmonella typhimurium TA1535 in absence of rat S9 fraction by mini-Ames test. Type of data set: toxicity. As to conditions: salmonella enterica subsp. enterica serovar typhimurium.
Data set [4] is described as follows: Solubility of the compound in Britton-Robinson buffer at pH 6 measured after 12 hrs. Format: physicochemical. A digest of the protocol: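 Solubility was measured in Britton-Robinson buffers spanning pH 2 to pH 8. Readings were taken after 12 h and 24 h and reported in mg/mL.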
Data set [5] is described as follows: Genotoxicity in Salmonella typhimurium TA100 in presence of rat S9 fraction by mini-Ames test. The note with it: salmonella enterica subsp. enterica serovar typhimurium. Format: toxicity, subcellular.
Data set [6] has as its target Kallikrein-5 (Homo sapiens) (UniProt Q9Y337). Description: Covalent reversible inhibition of human recombinant 6His-Q-FLAG-tagged KLK5 expressed in baculovirus infected Sf9 insect cells assessed as dissociation half life. A digest of the protocol: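 Jump-dilution experiment used to follow dissociation from KLK5. The apparent off-rate constant (K-off, per min) and dissociation half-life (T1/2) were derived from it.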

A short description of data set [7]: Genotoxicity in Salmonella typhimurium TA98 in absence of rat S9 fraction by mini-Ames test. Format: toxicity. As to conditions: salmonella enterica subsp. enterica serovar typhimurium.
The target of another data set is Coagulation factor X (Homo sapiens, UniProt P00742). Description: Inhibition of recombinant human C-terminal 10-His-tagged factor Xa (L24 to K488 residues) expressed in baculovirus infected Sf21 insect cells using Mca-RPKPVE-Nval-WRK(Dnp)-NH2 as substrate incubated for 40 mins by FLINT assay.
Data set [8] has as its target T1, Kallikrein-5. Description: Inhibition of human recombinant 6His-Q-FLAG-tagged KLK5 expressed in baculovirus infected Sf9 insect cells using (Tos-Gly-Pro-Arg)2[R110].2TFA as substrate measured at 30 secs interval for 5 mins by FLINT assay. A digest of the protocol:
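Standard KLK5 assay format. Its theoretical tight-binding limit corresponds to pIC50 8.4.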

The nature of data set [9]: Half life of the compound in Britton-Robinson buffer at pH 4 to 10 at 0.05 mg/ml. Type of data set: physicochemical.
Data set [10] deals with Urokinase-type plasminogen activator (Homo sapiens, UniProt P00749). Description: Inhibition of recombinant human C-terminal 10-His-tagged urokinase (M1 to L431 residues) expressed in mouse NS0 cells using Z-GGR-AMC as substrate incubated for 40 mins by FLINT assay.
Data set [11] is described as follows: Genotoxicity in Salmonella typhimurium TA98 in presence of rat S9 fraction by mini-Ames test. Format: toxicity, subcellular. As to conditions: salmonella enterica subsp. enterica serovar typhimurium.
A short description of data set [12]: Genotoxicity in Salmonella typhimurium TA1537 in absence of rat S9 fraction by mini-Ames test. Format: toxicity. The note with it: salmonella enterica subsp. enterica serovar typhimurium.
The next data set has as its target T2, Neutrophil elastase (Homo sapiens, UniProt P08246).
T2 sequence (P08246 whole entry): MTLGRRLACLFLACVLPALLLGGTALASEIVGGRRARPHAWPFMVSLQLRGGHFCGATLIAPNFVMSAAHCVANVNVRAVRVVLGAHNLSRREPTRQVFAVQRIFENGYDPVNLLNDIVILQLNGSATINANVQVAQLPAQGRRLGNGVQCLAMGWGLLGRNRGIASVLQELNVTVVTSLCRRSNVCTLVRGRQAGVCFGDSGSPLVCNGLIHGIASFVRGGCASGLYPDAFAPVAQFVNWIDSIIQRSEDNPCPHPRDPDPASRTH
Description: Inhibition of human neutrophil elastase using MeOSuc-AAPV-AMC as substrate incubated for 40 mins by FLINT assay.

For the next data set, the target named is T3, Kallikrein-8 (Homo sapiens, UniProt O60259).
T3 sequence (O60259 whole entry): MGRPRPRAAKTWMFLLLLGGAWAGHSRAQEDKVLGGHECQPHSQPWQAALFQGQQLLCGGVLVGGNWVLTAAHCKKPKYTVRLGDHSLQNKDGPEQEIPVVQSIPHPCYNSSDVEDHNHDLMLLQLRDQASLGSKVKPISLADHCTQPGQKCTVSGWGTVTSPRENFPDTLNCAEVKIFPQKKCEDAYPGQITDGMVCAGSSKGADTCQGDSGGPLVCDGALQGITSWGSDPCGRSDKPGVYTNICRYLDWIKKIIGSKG
Description: Inhibition of recombinant human C-terminal 10-His-tagged KLK8 (Gln29 to Gly260 residues) expressed in mouse NS0 cells using BOC-VPR-AMC as substrate incubated for 40 mins by FLINT assay.

In a further data set the target is Plasma kallikrein (Homo sapiens, UniProt P03952). Description: Inhibition of human C-terminal 6-His-tagged KLKB1 (G20-A638 residues) expressed in mouse NS0 cells using PFR-AMC as substrate incubated for 40 mins by FLINT assay.
Data set [13] is described as follows: Light absorbance of the compound in methanol under UV light irradiation at 290 nm. In outline: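 Compound dissolved in methanol. UV absorbance was examined across the range above 290 nm as a screen for light-mediated skin toxicity risk.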
The target of another data set is T4, Kallikrein-14 (Homo sapiens, UniProt Q9P0G3).
T4 sequence (Q9P0G3 whole entry): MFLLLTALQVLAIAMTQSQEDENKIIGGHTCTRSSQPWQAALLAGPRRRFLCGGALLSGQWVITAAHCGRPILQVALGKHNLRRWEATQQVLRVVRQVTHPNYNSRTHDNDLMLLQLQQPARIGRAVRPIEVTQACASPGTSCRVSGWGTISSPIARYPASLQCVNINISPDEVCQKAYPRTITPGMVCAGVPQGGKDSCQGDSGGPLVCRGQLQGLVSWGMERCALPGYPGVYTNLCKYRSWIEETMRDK
Description: Inhibition of recombinant human C-terminal 10-His-tagged KLK14 (Q19 to M248 residues) expressed in mouse NS0 cells using BOC-VPR-AMC as substrate incubated for 40 mins by FLINT assay.

Data set [14] in a line: Genotoxicity in Salmonella typhimurium TA1535 in presence of rat S9 fraction by mini-Ames test. Format: toxicity, subcellular. As to conditions: salmonella enterica subsp. enterica serovar typhimurium.
The nature of data set [15]: Genotoxicity in Salmonella typhimurium TA100 in absence of rat S9 fraction by mini-Ames test. The note with it: salmonella enterica subsp. enterica serovar typhimurium. Type of data set: toxicity.

Calls of active or inactive are those of the source. No cut-off for these calls is given here. Some results are limits rather than exact numbers.

In the case of `Cl.N=C(N)c1ccc([C@H]2Cc3ccc(C(F)(F)F)cc3B(O)O2)cc1OCc1cccnc1`, the half-inhibitory concentration (IC50) on Prothrombin is 1.26 µM; on Kallikrein-5 [2], < 0.000316 µM; on Coagulation factor X, 0.398 µM; at Kallikrein-5 [8] it was 0.00501 µM; in [10], 7.94 µM; against Neutrophil elastase it was > 100 µM. Besides, the figures for the IC50 at Kallikrein-8, against Plasma kallikrein and at Kallikrein-14 were 0.00631 µM, 0.02 µM and 0.0316 µM, respectively. For the same molecule, the Activity result in data set [1], in data set [3], in data set [5], in data set [7], in data set [11] and in data set [12] was “Non-Toxic” throughout. Besides, the Activity entry in data set [14] and in [15] was “Non-Toxic” in each case. Moreover, in [4], the concentration in solution (solubility at 12 h) came to 3.2 mg/mL. Besides, the T1/2 in [6] was determined as 1.17 h. The half-life at 0.05 mg/ml in data set [9] was > 1000 h. For the same molecule, the result in data set [13] was inactive.
